# Source: ChEMBL document CHEMBL2062460, “Disubstituted thiourea derivatives and their activity on CNS: synthesis and biological evaluation” (Eur J Med Chem, 2012)
# Activity calls are given as the source filed them. The rule behind the calls is not given here.
# System: Enterococcus hirae
# Assay: Antibacterial activity against Enterococcus hirae ATCC 10541 after 18 hrs by twofold serial agar dilution technique
# Format: functional
# Conditions: ATCC 10541, 18 h
row,Compound,MIC [µg/mL]
1,S=C(Nc1ccc(Br)cc1)Nc1nc[nH]n1,400
2,S=C(Nc1ccccc1)Nc1nc[nH]n1,200

# System: Staphylococcus aureus
# Assay: Antibacterial activity against methicillin-susceptible Staphylococcus aureus clinical isolate 372/09 after 18 hrs by twofold serial agar dilution technique
# Format: functional
# Conditions: clinical isolate 372/09, 18 h
# Method in brief: (§1)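 Clinical isolates came from patients in Warsaw Medical University Hospitals and were classed as methicillin-susceptible or -resistant. MIC was determined by twofold serial agar dilution on Mueller–Hinton II agar (CLSI), 3.125–400 µg/mL in agar, with compounds in methanol or DMSO. Inoculum was 10^4 CFU/mL and plates were read after 18 h at 35 °C.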
row,Compound,MIC [µg/mL]
1,S=C(Nc1ccc(Br)cc1)Nc1nc[nH]n1,25
2,S=C(Nc1ccccc1)Nc1nc[nH]n1,50

# System: Staphylococcus aureus
# Assay: Antibacterial activity against methicillin-susceptible Staphylococcus aureus clinical isolate 267/08 after 18 hrs by twofold serial agar dilution technique
# Format: functional
# Conditions: clinical isolate 267/08, 18 h
# Method in brief: as §1
row,Compound,MIC [µg/mL]
1,S=C(Nc1ccc(Br)cc1)Nc1nc[nH]n1,25
2,S=C(Nc1ccccc1)Nc1nc[nH]n1,50

# System: Staphylococcus epidermidis
# Assay: Antibacterial activity against Staphylococcus epidermidis ATCC 12228 after 18 hrs by twofold serial agar dilution technique
# Format: functional
# Conditions: ATCC 12228, 18 h
# Method in brief: (§2)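 Twofold serial agar dilution on Mueller–Hinton II agar, following CLSI guidelines. Compounds were dissolved in methanol or DMSO and tested at final agar concentrations of 3.125–400 µg/mL. Final inoculum was 10^4 CFU/mL.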
row,Compound,MIC [µg/mL]
1,S=C(Nc1ccc(Br)cc1)Nc1nc[nH]n1,25
2,S=C(Nc1ccccc1)Nc1nc[nH]n1,50

# System: Staphylococcus aureus
# Assay: Antibacterial activity against Staphylococcus aureus ATCC 29213 at 400 ug/disc after 18 hrs by disc diffusion method
# Format: functional
# Conditions: ATCC 29213, 18 h, read-out: DIZ
# Method in brief: (§3)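 Disc diffusion per CLSI on Mueller–Hinton II agar; 9 mm paper discs loaded from methanol or DMSO solutions to 400 µg per disc, dried; growth inhibition zone diameter read after 18 h at 35 °C.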
row,Compound,zone of inhibition at 400 µg/disc [mm]
1,S=C(Nc1ccc(Br)cc1)Nc1nc[nH]n1,16
2,S=C(Nc1ccccc1)Nc1nc[nH]n1,11

# System: Staphylococcus aureus
# Assay: Antibacterial activity against Staphylococcus aureus NCTC 4163 at 400 ug/disc after 18 hrs by disc diffusion method
# Format: functional
# Conditions: not given
# Method in brief: as §3
row,Compound,diameter of the inhibition zone (DIZ)
1,S=C(Nc1ccccc1)Nc1nc[nH]n1,inactive

# Same assay, conditions: NCTC 4163, 18 h, read-out: DIZ
row,Compound,zone of inhibition at 400 µg/disc [mm]
1,S=C(Nc1ccc(Br)cc1)Nc1nc[nH]n1,17

# System: Staphylococcus aureus
# Assay: Antibacterial activity against methicillin-resistant Staphylococcus aureus clinical isolate 329/08 after 18 hrs by twofold serial agar dilution technique
# Format: functional
# Conditions: clinical isolate 329/08, 18 h
# Method in brief: as §1
row,Compound,MIC [µg/mL]
1,S=C(Nc1ccc(Br)cc1)Nc1nc[nH]n1,50
2,S=C(Nc1ccccc1)Nc1nc[nH]n1,50

# System: Human immunodeficiency virus 1
# Assay: Antiviral activity against HIV1 infected in human MT4 cells assessed as virus-induced cytopathogenicity after 4 days by MTT assay
# Format: functional, organism-based
# Conditions: Human immunodeficiency virus 1, MT4, 96 h
row,Compound,EC50 [µM]
1,S=C(Nc1ccc(Br)cc1)Nc1nc[nH]n1,> 100
2,S=C(Nc1ccccc1)Nc1nc[nH]n1,> 100

# System: Staphylococcus aureus
# Assay: Antibacterial activity against methicillin-resistant Staphylococcus aureus clinical isolate 357/09 after 18 hrs by twofold serial agar dilution technique
# Format: functional
# Conditions: clinical isolate 357/09, 18 h
# Method in brief: as §1
row,Compound,MIC [µg/mL]
1,S=C(Nc1ccc(Br)cc1)Nc1nc[nH]n1,50
2,S=C(Nc1ccccc1)Nc1nc[nH]n1,50

# System: Staphylococcus aureus
# Assay: Antibacterial activity against methicillin-susceptible Staphylococcus aureus clinical isolate 268/08 after 18 hrs by twofold serial agar dilution technique
# Format: functional
# Conditions: clinical isolate 268/08, 18 h
# Method in brief: as §1
row,Compound,MIC [µg/mL]
1,S=C(Nc1ccc(Br)cc1)Nc1nc[nH]n1,50
2,S=C(Nc1ccccc1)Nc1nc[nH]n1,50

# System: Micrococcus luteus
# Assay: Antibacterial activity against Micrococcus luteus ATCC 9341 at 400 ug/disc after 18 hrs by disc diffusion method
# Format: functional
# Conditions: ATCC 9341, 18 h, read-out: DIZ
# Method in brief: as §3
row,Compound,zone of inhibition at 400 µg/disc [mm]
1,S=C(Nc1ccc(Br)cc1)Nc1nc[nH]n1,28
2,S=C(Nc1ccccc1)Nc1nc[nH]n1,14

# System: Staphylococcus aureus
# Assay: Antibacterial activity against Staphylococcus aureus ATCC 6538 after 18 hrs by twofold serial agar dilution technique
# Format: functional
# Conditions: ATCC 6538, 18 h
# Method in brief: as §2
row,Compound,MIC [µg/mL]
1,S=C(Nc1ccc(Br)cc1)Nc1nc[nH]n1,50
2,S=C(Nc1ccccc1)Nc1nc[nH]n1,100

# System: Candida albicans
# Assay: Antifungal activity against Candida albicans ATCC 10231 at 400 ug/disc after 18 hrs by disc diffusion method
# Format: functional, organism-based
# Conditions: not given
# Method in brief: (§4)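 Yeasts tested by disc diffusion (CLSI) on RPMI agar with 2% glucose; 9 mm paper discs bearing 400 µg compound from methanol or DMSO solution; inhibition zone diameter read after 18 h at 35 °C.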
row,Compound,diameter of the inhibition zone (DIZ)
1,S=C(Nc1ccc(Br)cc1)Nc1nc[nH]n1,inactive
2,S=C(Nc1ccccc1)Nc1nc[nH]n1,inactive

# System: Bacillus subtilis
# Assay: Antibacterial activity against Bacillus subtilis ATCC 6633 after 18 hrs by twofold serial agar dilution technique
# Format: functional
# Conditions: ATCC 6633, 18 h
row,Compound,MIC [µg/mL]
1,S=C(Nc1ccc(Br)cc1)Nc1nc[nH]n1,12.5
2,S=C(Nc1ccccc1)Nc1nc[nH]n1,50

# System: Pseudomonas aeruginosa
# Assay: Antibacterial activity against Pseudomonas aeruginosa ATCC 27853 at 400 ug/disc after 18 hrs by disc diffusion method
# Format: functional, organism-based
# Conditions: not given
# Method in brief: as §3
row,Compound,diameter of the inhibition zone (DIZ)
1,S=C(Nc1ccc(Br)cc1)Nc1nc[nH]n1,inactive
2,S=C(Nc1ccccc1)Nc1nc[nH]n1,inactive

# System: Staphylococcus epidermidis
# Assay: Antibacterial activity against methicillin-resistant Staphylococcus epidermidis clinical isolate 340/09 after 18 hrs by twofold serial agar dilution technique
# Format: functional
# Conditions: clinical isolate 340/09, 18 h
# Method in brief: as §1
row,Compound,MIC [µg/mL]
1,S=C(Nc1ccc(Br)cc1)Nc1nc[nH]n1,25
2,S=C(Nc1ccccc1)Nc1nc[nH]n1,50

# System: Staphylococcus aureus
# Assay: Antibacterial activity against Staphylococcus aureus ATCC 25923 after 18 hrs by twofold serial agar dilution technique
# Format: functional
# Conditions: ATCC 25923, 18 h
# Method in brief: as §2
row,Compound,MIC [µg/mL]
1,S=C(Nc1ccc(Br)cc1)Nc1nc[nH]n1,50
2,S=C(Nc1ccccc1)Nc1nc[nH]n1,100

# System: Staphylococcus aureus
# Assay: Antibacterial activity against methicillin-susceptible Staphylococcus aureus clinical isolate 269/08 after 18 hrs by twofold serial agar dilution technique
# Format: functional
# Conditions: clinical isolate 269/08, 18 h
# Method in brief: as §1
row,Compound,MIC [µg/mL]
1,S=C(Nc1ccc(Br)cc1)Nc1nc[nH]n1,25
2,S=C(Nc1ccccc1)Nc1nc[nH]n1,50

# System: Staphylococcus aureus
# Assay: Antibacterial activity against methicillin-susceptible Staphylococcus aureus clinical isolate 256/08 after 18 hrs by twofold serial agar dilution technique
# Format: functional
# Conditions: clinical isolate 256/08, 18 h
# Method in brief: as §1
row,Compound,MIC [µg/mL]
1,S=C(Nc1ccc(Br)cc1)Nc1nc[nH]n1,25
2,S=C(Nc1ccccc1)Nc1nc[nH]n1,50

# System: Staphylococcus epidermidis
# Assay: Antibacterial activity against Staphylococcus epidermidis ATCC 12228 at 400 ug/disc after 18 hrs by disc diffusion method
# Format: functional
# Conditions: ATCC 12228, 18 h, read-out: DIZ
# Method in brief: as §3
row,Compound,zone of inhibition at 400 µg/disc [mm]
1,S=C(Nc1ccc(Br)cc1)Nc1nc[nH]n1,16
2,S=C(Nc1ccccc1)Nc1nc[nH]n1,12

# System: Escherichia coli
# Assay: Antibacterial activity against Escherichia coli NCTC 8196 at 400 ug/disc after 18 hrs by disc diffusion method
# Format: functional, organism-based
# Conditions: not given
# Method in brief: as §3
row,Compound,diameter of the inhibition zone (DIZ)
1,S=C(Nc1ccc(Br)cc1)Nc1nc[nH]n1,inactive
2,S=C(Nc1ccccc1)Nc1nc[nH]n1,inactive

# System: Micrococcus luteus
# Assay: Antibacterial activity against Micrococcus luteus ATCC 10240 after 18 hrs by twofold serial agar dilution technique
# Format: functional
# Conditions: ATCC 10240, 18 h
row,Compound,MIC [µg/mL]
1,S=C(Nc1ccc(Br)cc1)Nc1nc[nH]n1,12.5
2,S=C(Nc1ccccc1)Nc1nc[nH]n1,50

# System: Staphylococcus epidermidis
# Assay: Antibacterial activity against methicillin-resistant Staphylococcus epidermidis clinical isolate 317/08 after 18 hrs by twofold serial agar dilution technique
# Format: functional
# Conditions: clinical isolate 317/08, 18 h
# Method in brief: as §1
row,Compound,MIC [µg/mL]
1,S=C(Nc1ccc(Br)cc1)Nc1nc[nH]n1,100
2,S=C(Nc1ccccc1)Nc1nc[nH]n1,100

# System: Candida albicans
# Assay: Antifungal activity against Candida albicans ATCC 90028 at 400 ug/disc after 18 hrs by disc diffusion method
# Format: functional, organism-based
# Conditions: not given
# Method in brief: as §4
row,Compound,diameter of the inhibition zone (DIZ)
1,S=C(Nc1ccc(Br)cc1)Nc1nc[nH]n1,inactive
2,S=C(Nc1ccccc1)Nc1nc[nH]n1,inactive

# System: Staphylococcus epidermidis
# Assay: Antibacterial activity against methicillin-resistant Staphylococcus epidermidis clinical isolate 343/09 after 18 hrs by twofold serial agar dilution technique
# Format: functional
# Conditions: clinical isolate 343/09, 18 h
# Method in brief: as §1
row,Compound,MIC [µg/mL]
1,S=C(Nc1ccc(Br)cc1)Nc1nc[nH]n1,25
2,S=C(Nc1ccccc1)Nc1nc[nH]n1,50

# System: Pseudomonas aeruginosa
# Assay: Antibacterial activity against Pseudomonas aeruginosa ATCC 15442 at 400 ug/disc after 18 hrs by disc diffusion method
# Format: functional, organism-based
# Conditions: not given
# Method in brief: as §3
row,Compound,diameter of the inhibition zone (DIZ)
1,S=C(Nc1ccc(Br)cc1)Nc1nc[nH]n1,inactive
2,S=C(Nc1ccccc1)Nc1nc[nH]n1,inactive
